# Data: ChEMBL document CHEMBL1122206, “Use of adenine nucleotide derivatives to assess the potential of exo-active-site-directed reagents as species- or isozyme-specific enzyme inactivators. 5. Interactions of adenosine 5'-triphosphate derivatives with rat pyruvate kinases, Escherichia coli thymidine kinase, and yeast and rat …” (1982)
# What was measured:
# [1] = biological target: T1, Hexokinase-2 (Rattus norvegicus) (UniProt P27881); assay: Time dependent inhibition of hexokinase 2 activity after 6 h, at 5 mM compound
# T1 sequence (whole entry): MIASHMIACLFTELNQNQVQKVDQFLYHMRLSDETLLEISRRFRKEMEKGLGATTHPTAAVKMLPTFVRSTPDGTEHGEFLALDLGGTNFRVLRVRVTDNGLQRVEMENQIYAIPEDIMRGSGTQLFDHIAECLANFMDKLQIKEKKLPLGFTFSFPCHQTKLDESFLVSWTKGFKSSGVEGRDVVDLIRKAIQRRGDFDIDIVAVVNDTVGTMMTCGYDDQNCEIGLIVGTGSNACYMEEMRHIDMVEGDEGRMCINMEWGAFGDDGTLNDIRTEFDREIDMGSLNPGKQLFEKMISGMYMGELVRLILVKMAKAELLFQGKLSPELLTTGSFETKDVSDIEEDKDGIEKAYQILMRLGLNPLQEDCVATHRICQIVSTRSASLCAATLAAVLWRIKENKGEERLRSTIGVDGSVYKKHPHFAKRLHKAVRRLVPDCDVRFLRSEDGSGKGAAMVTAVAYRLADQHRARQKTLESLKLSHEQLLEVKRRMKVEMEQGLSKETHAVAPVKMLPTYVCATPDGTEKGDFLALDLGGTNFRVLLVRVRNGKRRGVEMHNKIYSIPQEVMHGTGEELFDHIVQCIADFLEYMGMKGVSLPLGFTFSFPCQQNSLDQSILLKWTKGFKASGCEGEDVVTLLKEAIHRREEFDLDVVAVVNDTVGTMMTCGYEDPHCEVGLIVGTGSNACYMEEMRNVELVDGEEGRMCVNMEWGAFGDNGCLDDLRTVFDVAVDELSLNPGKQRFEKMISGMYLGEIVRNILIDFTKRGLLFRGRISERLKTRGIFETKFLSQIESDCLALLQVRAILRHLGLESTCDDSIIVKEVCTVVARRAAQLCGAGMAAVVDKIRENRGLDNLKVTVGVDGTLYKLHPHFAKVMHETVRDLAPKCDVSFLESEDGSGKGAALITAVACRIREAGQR
# [2] = biological target: T2, Hexokinase-1 (Rattus norvegicus) (UniProt P05708); assay: Substrate activity for rat hexokinase I as 1:1 Mg complex at 5.0 mM
# T2 sequence (whole entry): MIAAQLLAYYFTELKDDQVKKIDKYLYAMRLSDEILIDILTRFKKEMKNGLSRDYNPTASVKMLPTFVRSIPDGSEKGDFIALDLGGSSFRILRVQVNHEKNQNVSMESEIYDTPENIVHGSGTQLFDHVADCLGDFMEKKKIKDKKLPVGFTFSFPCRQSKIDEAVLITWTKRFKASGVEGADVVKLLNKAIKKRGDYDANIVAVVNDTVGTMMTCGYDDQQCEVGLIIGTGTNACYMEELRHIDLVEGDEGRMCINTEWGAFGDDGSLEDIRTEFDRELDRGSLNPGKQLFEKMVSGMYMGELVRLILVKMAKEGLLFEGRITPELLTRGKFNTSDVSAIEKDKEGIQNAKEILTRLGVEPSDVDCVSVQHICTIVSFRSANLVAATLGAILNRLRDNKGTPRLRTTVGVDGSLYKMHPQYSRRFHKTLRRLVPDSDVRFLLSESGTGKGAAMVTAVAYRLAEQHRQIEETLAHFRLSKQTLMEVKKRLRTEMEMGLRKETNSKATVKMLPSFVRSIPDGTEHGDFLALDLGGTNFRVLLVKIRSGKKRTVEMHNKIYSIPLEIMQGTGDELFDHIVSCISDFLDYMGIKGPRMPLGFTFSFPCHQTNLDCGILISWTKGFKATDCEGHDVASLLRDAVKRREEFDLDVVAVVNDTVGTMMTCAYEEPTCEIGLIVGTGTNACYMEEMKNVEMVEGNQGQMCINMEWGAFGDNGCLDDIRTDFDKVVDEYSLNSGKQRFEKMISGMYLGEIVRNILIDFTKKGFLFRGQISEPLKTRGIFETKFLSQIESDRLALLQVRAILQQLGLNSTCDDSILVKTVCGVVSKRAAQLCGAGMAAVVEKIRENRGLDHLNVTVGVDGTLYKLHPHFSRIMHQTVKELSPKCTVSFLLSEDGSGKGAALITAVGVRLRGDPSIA
# In short: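 Hexokinase activity read at 22 °C as A340 change, coupled to glucose-6-phosphate dehydrogenase, in 0.05 M Tris-HCl pH 7.6 with 6.6 mM MgCl2, 10 mM α-D-glucose and 0.93 mM NADP. Donor was 5.0 mM MgATP derivative (1:1 Mg complex) in place of ATP. Yeast HK was isoelectric-focused. Rat HK I and III came from electrofocused liver extract, HK II from dialysed muscle extract.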
# [3] = Substrate concentration for half maximal velocity was reported for rat hexokinase II
# In short: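 Coupled glucose-6-phosphate dehydrogenase/NADP assay: A340 rate at 22 °C in 0.05 M Tris-HCl pH 7.6 with 6.6 mM MgCl2, 10 mM α-D-glucose and 0.93 mM NADP, nucleotide varied. KM was taken from linear double-reciprocal plots. Rat HK I and III came from electrofocused, dialysed liver extract, HK II from dialysed muscle extract, and yeast HK was isoelectric-focused.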
smiles,measurement,setting,value
Nc1ncnc2c1ncn2[C@@H]1O[C@H](COP(=O)(O)OP(=O)(O)OP(=O)(O)O)[C@@H](O)[C@H]1O,inhibition,[1],0%
same,Relative velocity,[2],1
same,Km,[3],710 µM
